According to ChEMBL document CHEMBL4665779, “Novel 2-Substituted 3-Hydroxy-1,6-dimethylpyridin-4(1H)-ones as Dual-Acting Biofilm Inhibitors of Pseudomonas aeruginosa” (J Med Chem, 2020):
Active and inactive are the calls of the source. No cut-off for these calls is given here.

Key:
[1] = Inhibition of GFP (unknown origin) at 1.25 to 20 uM by measuring fluorescence intensity every 15 mins for 12 hrs by microtiter plate reader assay; conditions: dose microM 1.25-20, time 12.0 hrs
Method in brief: (§1)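 PAO1-gfp, PAO1-lasB-gfp, PAO1-rhlA-gfp or PAO1-pqsA-gfp reporters were grown overnight in LB, then diluted in ABTGC medium to OD600 0.02, with compound at 1.25–20 μM. Controls were 0.1% DMSO and a blank. OD600 and GFP fluorescence (ex 485/em 535 nm) were read every 15 min for at least 12 h at 37 °C; triplicate.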

[2] = tested on: Pseudomonas aeruginosa PAO1; test: Inhibition of quorum sensing system las in Pseudomonas aeruginosa PAO1 assessed as reduction in elastase production at 1.25 to 20 uM after 24 hrs by BODIPY fluorophore based fluorescence assay; conditions: dose microM 1.25-20, time 24.0 hrs
Method in brief: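 PAO1 in LB at OD600 0.01 was incubated with compound (0–20 μM) for 24 h at 37 °C with shaking. The centrifuged supernatant was mixed with BODIPY FL-labelled DQ elastin substrate. Fluorescence (ex 490/em 520 nm) was read every 10 min for 5 h.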

[3] = molecular target: 3-(3-hydroxydecanoyloxy)decanoate synthase (Pseudomonas aeruginosa (strain ATCC 15692 / PAO1 / 1C / PRS 101 / LMG12228)) (UniProt Q51559); test: Inhibition of rhlA fluorescence in Pseudomonas aeruginosa PAO1 transfected with GFP by measuring fluorescence intensity every 15 mins for 12 hrs by microtiter plate reader assay; conditions: dose microM 1.25-20, time 12.0 hrs; method in brief: as §1
Pseudomonas aeruginosa [4] = test: Antibiofilm activity against Pseudomonas aeruginosa PAO1 assessed as inhibition of biofilm formation at 20 uM after 24 hrs by crystal violet staining based assay relative to control; format: functional
Method in brief: (§2)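 PAO1 (OD600 0.05) was cultured in ABTGC medium at 37 °C for 24 h with compound (1.25–20 μM for the dose series). Wells were PBS-washed three times, methanol-fixed for 30 min, air-dried, and stained with 0.1% crystal violet for 30 min. Stain was solubilized in 33% acetic acid and read at 570 nm. Compound stocks were […]. Run in triplicate.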

Pseudomonas aeruginosa [5] = test: Inhibition of biofilm formation in multidrug resistant Pseudomonas aeruginosa FB at 5 uM relative to control; format: functional
Pseudomonas aeruginosa [6] = test: Antibiofilm activity against Pseudomonas aeruginosa PAO1 assessed as inhibition of biofilm formation after 24 hrs by crystal violet staining based assay; format: functional, organism-based; conditions: dose microM 1.25-20, time 24.0 hrs; method in brief: as §2
Vero = test: Cytotoxicity against African green monkey Vero cells assessed as reduction in cell viability up to 50 uM after 16 hrs by MTT assay; format: cell-based; conditions: chlorocebus sabaeus
Method in brief: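 Vero or LO2 cells were seeded at 5000–15000 cells/well for 16 h, PBS-washed, then exposed to compound in DMEM at 37 °C and 5% CO2 for 16 h. MTT (20 μL of 5 mg/mL) was added for 3 h, and formazan was dissolved in DMSO and read at 570 nm. Triplicate; mean ± SD.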

[7] = tested on: Pseudomonas aeruginosa PA14; test: Inhibition of quorum sensing system PQS in Pseudomonas aeruginosa PA14 assessed as reduction in pyocyanin production measured after 48 hrs; conditions: dose microM 1.25-20, time 48.0 hrs
Method in brief: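 PA14 culture standardized to OD600 0.05 was diluted 100-fold in LB and grown 48 h at 37 °C with shaking, with compound at 1.25–20 μM. Cleared supernatant was extracted with chloroform (4:1), then back-extracted into 0.2 M HCl. A520 was read and normalized to final OD600.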

[8] = tested on: Pseudomonas aeruginosa PAO1; test: Induction of iron chelation in Pseudomonas aeruginosa PAO1 assessed as increase in iron deficiency by measuring change in total ferric ion concentration at 1.25 uM by inductively coupled plasma mass spectrometry (reference value: 1.91 +/- 0.8 uM)
Method in brief: (§3)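 PAO1 (OD600 0.05) was diluted 1:100 into ABTGC medium and grown 24 h at 37 °C with shaking, with compound; DFP at 20 μM was the reference. Pellets were washed twice in HEPES and lysed with lysozyme in 50 mM HEPES plus sonication for 30 min. Lysates were digested with 1 M nitric acid, centrifuged, and analysed by ICP-MS. Mean ± SD, triplicate.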

Pseudomonas aeruginosa [9] = test: Inhibition of swimming motility of Pseudomonas aeruginosa PAO1 measured after 16 hrs; format: functional, organism-based; conditions: dose microM 1.25-20, time 16.0 hrs
Method in brief: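 Compound (0–20 μM) was included in LB plates with 0.3% agar, 0.5% casamino acids and 0.5% glucose. Plates were dried 1 h, then 1 μL PAO1 (OD600 1) was placed at the plate bottom. Incubation was 16 h at 37 °C; three independent experiments.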

[10] = tested on: Pseudomonas aeruginosa PAO1; test: Induction of iron chelation in Pseudomonas aeruginosa PAO1 assessed as increase in intracellular pyoverdin level in presence of 10 uM FeCl3 by fluorescence microplate reader assay; format: cell-based; conditions: dose microM 1.25-20
Method in brief: (§4)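 PAO1 overnight LB culture was diluted in ABTGC medium to OD600 0.02 ([…]), with compound at 0–20 μM, in medium containing 10 or 50 μM FeCl3. Plates were kept at 37 °C in a plate reader recording OD600, pyoverdine fluorescence (ex 400/em 447 nm) and pyochelin fluorescence (ex 350/em 430 nm). Triplicate.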

[11] = Metal chelating activity assessed as negative logarithm of total free ferric ion concentration in a solution at 60 uM measured after 48 hrs in presence of CP645 probe and Fe-NTA by fluorescence spectrophotometry analysis
Pseudomonas aeruginosa [12] = test: Antibiofilm activity against Pseudomonas aeruginosa PAO1 harboring sigma factor-Pvds mutant assessed as inhibition of biofilm formation at 20 uM relative to control; format: functional
[13] = tested on: Pseudomonas aeruginosa PAO1; test: Induction of iron chelation in Pseudomonas aeruginosa PAO1 assessed as increase in intracellular pyochelin level at 1.25 to 20 uM in presence of 50 uM FeCl3 by fluorescence microplate reader assay; format: cell-based; conditions: dose microM 1.25-20; method in brief: as §4
Pseudomonas aeruginosa [14] = test: Inhibition of biofilm formation in multidrug resistant Pseudomonas aeruginosa 1167 at 5 uM relative to control; format: functional
[15] = tested on: Pseudomonas aeruginosa PAO1; test: Induction of iron chelation in Pseudomonas aeruginosa PAO1 assessed as increase in iron deficiency by measuring ferric ion concentration inductively coupled plasma mass spectrometry; conditions: dose microM 1.25-20; method in brief: as §3
Pseudomonas aeruginosa [16] = test: Antibiofilm activity against Pseudomonas aeruginosa PAO1 assessed as reduction in biofilm mass after 24 hrs by microtiter plate assay; format: functional, organism-based; conditions: dose microM 1.25-20, time 24.0 hrs; method in brief: as §2
Pseudomonas aeruginosa [17] = test: Inhibition of biofilm formation in multidrug resistant Pseudomonas aeruginosa 1167 at 10 uM relative to control; format: functional
Pseudomonas aeruginosa [18] = test: Inhibition of biofilm formation in multidrug resistant Pseudomonas aeruginosa FB at 2.5 uM relative to control; format: functional
[19] = tested on: Pseudomonas aeruginosa PAO1; test: Induction of iron chelation in Pseudomonas aeruginosa PAO1 assessed as increase in intracellular pyochelin level at 1.25 to 20 uM in presence of 10 uM FeCl3 by fluorescence microplate reader assay; format: cell-based; conditions: dose microM 1.25-20

CCCCCCC(=O)NCc1c(O)c(=O)cc(C)n1C
inhibition [1]: inactive
inhibition [2]: Active
inhibition [3]: Dose-dependent effect
inhibition at 20 µM (Pseudomonas aeruginosa [4]): 68.7%
inhibition at 5 µM (Pseudomonas aeruginosa [5]): 3.57%
inhibition (Pseudomonas aeruginosa [6]): Dose-dependent effect
Activity (Vero): Non-Toxic
inhibition [7]: Dose-dependent effect
Activity [8]: 1.55 µM
inhibition (Pseudomonas aeruginosa [9]): Dose-dependent effect
Activity [10]: Dose-dependent effect
pFe3+ [11]: 22
inhibition at 20 µM (Pseudomonas aeruginosa [12]): 20%
Activity [13]: inactive
inhibition at 5 µM (Pseudomonas aeruginosa [14]): 43.7%
Activity [15]: Dose-dependent effect
Activity (Pseudomonas aeruginosa [16]): Dose-dependent effect
inhibition at 10 µM (Pseudomonas aeruginosa [17]): 47.4%
inhibition at 2.5 µM (Pseudomonas aeruginosa [18]): -8.67%
Activity [19]: Active
